Experimental data: ChEMBL document CHEMBL3627671, “Novel derivatives of nitro-substituted salicylic acids: Synthesis, antimicrobial activity and cytotoxicity” (Bioorg Med Chem, 2015)
In brackets after ≈: the same amount, converted by molar mass.

Tests used:
Assay type in all cases: functional
[1] = system: Mycobacterium tuberculosis; assay: Antimycobacterial activity against Mycobacterium tuberculosis H37Rv 331/88 after 21 days; conditions: H37Rv 331/88, 504 h
[2] = system: Mycobacterium kansasii; assay: Antimycobacterial activity against Mycobacterium kansasii 235/80 after 7 days; conditions: 235/80, 168 h
Method in brief: (§1)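 Šula's semisynthetic medium micromethod at 37 °C, read after 7, 14 and 21 days. The 1.0 McFarland suspension was diluted 10^-4. MIC determined. 6509/96 is a clinical isolate.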

[3] = system: Mycobacterium tuberculosis; assay: Antimycobacterial activity against Mycobacterium tuberculosis H37Rv 331/88 after 14 days; conditions: H37Rv 331/88, 336 h
[4] = system: Mycobacterium kansasii; assay: Antimycobacterial activity against Mycobacterium kansasii 235/80 after 14 days; conditions: 235/80, 336 h; method in brief: as §1
[5] = system: Mycobacterium kansasii; assay: Antimycobacterial activity against Mycobacterium kansasii 235/80 after 21 days; conditions: 235/80, 504 h; method in brief: as §1
[6] = system: Mycobacterium avium; assay: Antimycobacterial activity against Mycobacterium avium 330/80 after 14 days; conditions: 330/80, 336 h
[7] = system: Mycobacterium avium; assay: Antimycobacterial activity against Mycobacterium avium 330/80 after 21 days; conditions: 330/80, 504 h
[8] = system: Mycobacterium kansasii; assay: Antimycobacterial activity against Mycobacterium kansasii 6509/96 after 21 days; conditions: 6509/96, 504 h; method in brief: as §1
[9] = system: Mycobacterium kansasii; assay: Antimycobacterial activity against Mycobacterium kansasii 6509/96 after 7 days; conditions: 6509/96, 168 h; method in brief: as §1
[10] = system: Mycobacterium kansasii; assay: Antimycobacterial activity against Mycobacterium kansasii 6509/96 after 14 days; conditions: 6509/96, 336 h; method in brief: as §1

Structure (SMILES)	MIC [1] [µM]	MIC [2] [µM]	MIC [3] [µM]	MIC [4] [µM]	MIC [5] [µM]	MIC [6] [µM]	MIC [7] [µM]	MIC [8] [µM]	MIC [9] [µM]	MIC [10] [µM]
O=C(Nc1ccc([N+](=O)[O-])c(C(F)(F)F)c1)c1cccc([N+](=O)[O-])c1O	16 (≈ 5.94 µg/mL)	32 (≈ 11.9 µg/mL)	16 (≈ 5.94 µg/mL)	62.5 (≈ 23.2 µg/mL)	125 (≈ 46.4 µg/mL)	250 (≈ 92.8 µg/mL)	500 (≈ 186 µg/mL)	62.5 (≈ 23.2 µg/mL)	32 (≈ 11.9 µg/mL)	62.5 (≈ 23.2 µg/mL)
O=C(Nc1ccc([N+](=O)[O-])cc1)c1cccc([N+](=O)[O-])c1O	32 (≈ 9.7 µg/mL)	32 (≈ 9.7 µg/mL)	32 (≈ 9.7 µg/mL)	62.5 (≈ 19 µg/mL)	125 (≈ 37.9 µg/mL)	125 (≈ 37.9 µg/mL)	125 (≈ 37.9 µg/mL)	125 (≈ 37.9 µg/mL)	62.5 (≈ 19 µg/mL)	125 (≈ 37.9 µg/mL)
O=C(Nc1cccc([N+](=O)[O-])c1)c1cccc([N+](=O)[O-])c1O	62.5 (≈ 19 µg/mL)	62.5 (≈ 19 µg/mL)	62.5 (≈ 19 µg/mL)	250 (≈ 75.8 µg/mL)	250 (≈ 75.8 µg/mL)	> 500	> 500	250 (≈ 75.8 µg/mL)	62.5 (≈ 19 µg/mL)	250 (≈ 75.8 µg/mL)
